In ChEMBL document CHEMBL1145575, “Design and synthesis of novel furoquinoline based inhibitors of multiple targets in the PI3K/Akt-mTOR pathway” (Bioorg Med Chem Lett, 2008):
Calls of active or inactive are those of the source. The calls are words filed in the database; no cut-off is given here.

Key:
H460 [1] = assay: Inhibition of PI3K in human H460 cells assessed as Akt phosphorylation at Ser 473 at 10 uM; type: cell-based
Method in brief: (§1)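 Human NSCLC H-460 cells; PI3K activity read as Akt phosphorylation at Ser 473 and mTOR activity as p70S6 kinase phosphorylation at Thr 389. Compounds were screened at 10 µM, and some up to 30 µM. Activity was reported as % inhibition. LY-294002 served as the reference inhibitor at 30 µM.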

[2] = target: Serine/threonine-protein kinase mTOR (Homo sapiens) (UniProt P42345); assay: Inhibition of mTOR in human H460 cells assessed as p70S6 phosphorylation at Thr 389 upto 30 uM; type: cell-based; method in brief: as §1
[3] = target: Phosphatidylinositol 4,5-bisphosphate 3-kinase catalytic subunit alpha isoform (Homo sapiens, UniProt P42336); assay: Inhibition of human recombinant PI3K-alpha assessed as formation of PI3P from PI by cell free kinase assay
Sequence of Phosphatidylinositol 4,5-bisphosphate 3-kinase catalytic subunit alpha isoform (P42336 whole entry, canonical isoform): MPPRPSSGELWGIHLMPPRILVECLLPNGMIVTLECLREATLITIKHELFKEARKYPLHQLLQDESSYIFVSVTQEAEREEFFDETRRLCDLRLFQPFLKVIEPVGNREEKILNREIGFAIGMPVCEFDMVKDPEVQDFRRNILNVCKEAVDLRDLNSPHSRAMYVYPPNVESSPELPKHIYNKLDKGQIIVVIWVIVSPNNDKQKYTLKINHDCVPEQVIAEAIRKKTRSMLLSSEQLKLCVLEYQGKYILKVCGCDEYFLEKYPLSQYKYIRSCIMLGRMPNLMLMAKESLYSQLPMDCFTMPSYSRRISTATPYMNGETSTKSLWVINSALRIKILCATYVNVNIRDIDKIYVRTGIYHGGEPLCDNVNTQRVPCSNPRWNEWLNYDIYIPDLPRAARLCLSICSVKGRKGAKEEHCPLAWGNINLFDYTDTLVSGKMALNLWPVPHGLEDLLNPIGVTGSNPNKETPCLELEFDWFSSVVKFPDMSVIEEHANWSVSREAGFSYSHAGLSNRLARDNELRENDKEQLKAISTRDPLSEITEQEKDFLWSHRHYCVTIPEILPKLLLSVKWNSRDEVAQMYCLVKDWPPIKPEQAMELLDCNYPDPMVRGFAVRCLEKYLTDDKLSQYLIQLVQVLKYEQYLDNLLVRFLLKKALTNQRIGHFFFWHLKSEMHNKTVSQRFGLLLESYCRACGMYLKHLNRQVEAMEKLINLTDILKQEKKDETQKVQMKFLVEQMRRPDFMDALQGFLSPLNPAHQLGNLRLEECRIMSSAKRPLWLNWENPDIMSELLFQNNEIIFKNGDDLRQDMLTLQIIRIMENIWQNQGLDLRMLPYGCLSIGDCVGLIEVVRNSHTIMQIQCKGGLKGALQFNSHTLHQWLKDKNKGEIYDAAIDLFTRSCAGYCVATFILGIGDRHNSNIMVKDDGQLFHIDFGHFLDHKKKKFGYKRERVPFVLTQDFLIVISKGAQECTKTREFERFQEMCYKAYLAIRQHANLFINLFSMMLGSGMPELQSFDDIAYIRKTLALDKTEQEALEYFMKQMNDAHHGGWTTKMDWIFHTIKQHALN
Method in brief: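 Cell-free kinase assay with recombinant PI3Kα (p110α). The read-out was PI3P formed from the substrate phosphatidylinositol. An IC50 was derived.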

[4] = target: T1, Hypoxia inducible factors; HIF-1-alpha, HIF-2-alpha (Homo sapiens, UniProt Q16665+Q99814); assay: Inhibition of hypoxia-induced HIF1 activation in human U251HRE cells by cell based reporter gene assay
H460 [5] = assay: Inhibition of PI3K in human H460 cells assessed as Akt phosphorylation at Ser 473 upto 30 uM; type: cell-based; method in brief: as §1
[6] = target: Hypoxia-inducible factor 1-alpha (Homo sapiens) (UniProt Q16665); assay: Inhibition of HIF1alpha
Sequence of Hypoxia-inducible factor 1-alpha (Homo sapiens) (Q16665 whole entry, looked up): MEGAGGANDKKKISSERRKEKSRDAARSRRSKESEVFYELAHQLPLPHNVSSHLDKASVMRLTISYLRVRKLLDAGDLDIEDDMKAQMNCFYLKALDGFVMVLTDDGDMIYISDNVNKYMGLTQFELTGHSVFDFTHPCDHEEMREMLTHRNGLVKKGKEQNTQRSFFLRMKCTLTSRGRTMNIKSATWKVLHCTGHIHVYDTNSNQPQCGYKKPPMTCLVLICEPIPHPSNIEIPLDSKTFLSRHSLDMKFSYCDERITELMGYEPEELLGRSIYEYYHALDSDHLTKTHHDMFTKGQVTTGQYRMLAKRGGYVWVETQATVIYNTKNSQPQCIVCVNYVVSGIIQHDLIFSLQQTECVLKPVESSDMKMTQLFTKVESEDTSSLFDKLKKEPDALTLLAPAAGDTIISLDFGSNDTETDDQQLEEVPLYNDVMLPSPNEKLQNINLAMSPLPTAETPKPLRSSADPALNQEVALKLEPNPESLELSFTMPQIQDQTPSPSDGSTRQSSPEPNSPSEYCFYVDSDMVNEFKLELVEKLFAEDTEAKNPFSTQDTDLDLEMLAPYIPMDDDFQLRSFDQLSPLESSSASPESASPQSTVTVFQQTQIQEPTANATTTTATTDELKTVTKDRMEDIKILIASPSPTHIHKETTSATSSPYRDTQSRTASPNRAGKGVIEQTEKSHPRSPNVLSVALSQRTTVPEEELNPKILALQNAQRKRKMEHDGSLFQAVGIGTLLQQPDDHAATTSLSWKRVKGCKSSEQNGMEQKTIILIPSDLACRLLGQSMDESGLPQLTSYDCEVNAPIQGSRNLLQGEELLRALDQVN
Method in brief: (§2)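 HRE-driven cell-based reporter gene assay of HIF-1 activation. Activation was induced by hypoxia (1% O2, 94% N2, 5% CO2) or by DFX. Compounds were tested up to 30 µM and an IC50 was derived. YC-1 served as the reference inhibitor.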

[7] = target: Hypoxia-inducible factor 1-alpha (Homo sapiens) (UniProt Q16665); assay: Inhibition of HIF1-alpha at 30 uM; method in brief: as §2
[8] = target: Serine/threonine-protein kinase mTOR (Homo sapiens) (UniProt P42345); assay: Inhibition of mTOR in human H460 cells assessed as p70S6 phosphorylation at Thr 389 at 10 uM; type: cell-based; method in brief: as §1
[9] = target: Serine/threonine-protein kinase mTOR (Homo sapiens) (UniProt P42345); assay: Inhibition of mTOR in human H460 cells assessed as 4E-BP1 phosphorylation at 3 uM by Western blot; type: cell-based
Method in brief: (§3)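 H460 cells were stimulated with 20% FCS in the presence of test compound at 3 or 10 µM, alongside untreated and FCS-only controls. Phosphorylation was assessed by Western blot.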

[10] = target: Serine/threonine-protein kinase mTOR (Homo sapiens) (UniProt P42345); assay: Inhibition of mTOR in human H460 cells assessed as 4E-BP1 phosphorylation at 10 uM by Western blot; type: cell-based; method in brief: as §3
[11] = target: T1, Hypoxia inducible factors; HIF-1-alpha, HIF-2-alpha; assay: Inhibition of HIF1 in human U251HRE cells at 10 uM by Western blot; type: cell-based
Method in brief: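 U251-HRE-Luc cells were induced with DFX for 6 h in the presence of test compound at 10 µM, alongside untreated and DFX-only controls. HIF-1 was assessed by Western blot.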

H460 [12] = assay: Inhibition of PI3K in human H460 cells assessed as Akt phosphorylation at 3 uM by Western blot
H460 [13] = assay: Inhibition of PI3K in human H460 cells assessed as Akt phosphorylation at 10 uM by Western blot

Row | Activity [2] | Activity [3] | Activity [4] | SMILES | inhibition (H460 [1]) [%] | Activity (H460 [5]) | also measured
1 | inactive | inactive | inactive | COc1ccc2c(N3CCN(C(C)=O)CC3)c3ccoc3nc2c1 | 58 | – | –
2 | inactive | inactive | inactive | COc1ccc2c([S+]([O-])c3ccc([N+](=O)[O-])cc3)c3ccoc3nc2c1 (centres undefined) | – | inactive | Activity [6]: inactive
3 | inactive | inactive | inactive | COc1cc2nc3occc3c(-n3ccnc3)c2cc1OC | 64 | – | –
4 | inactive | – | – | COc1ccc2c(OC)c3ccoc3nc2c1 | – | inactive | Activity [7]: inactive
5 | – | inactive | inactive | O=[N+]([O-])c1ccc(Sc2c3cc4c(cc3nc3occc23)OCO4)cc1 | – | inactive | inhibition [8]: 44%
6 | inactive | inactive | inactive | O=[N+]([O-])c1cn(-c2c3cc4c(cc3nc3occc23)OCO4)cn1 | 57 | – | –
7 | inactive | inactive | inactive | Fc1ccc(Oc2c3cc4c(cc3nc3occc23)OCO4)cc1 | 45 | – | –
8 | inactive | inactive | inactive | COc1ccc2c(Oc3cccnc3)c3ccoc3nc2c1 | 67 | – | –
9 | – | – | – | O=c1cc(N2CCOCC2)oc2c(-c3ccccc3)cccc12 | – | – | inhibition (H460 [5]): 40%; inhibition [2]: 45%
10 | inactive | inactive | inactive | COc1ccc2c(Sc3ccc(Br)cc3)c3ccoc3nc2c1 | – | inactive | Activity [6]: inactive
11 | inactive | inactive | inactive | COc1cc2nc3occc3c(Oc3cccnc3)c2cc1OC | 43 | – | –
12 | inactive | inactive | inactive | COc1ccc2c(Oc3cccc([N+](=O)[O-])c3)c3ccoc3nc2c1 | 43 | – | –
13 | inactive | inactive | inactive | COc1ccc2c(-n3ccnc3)c3ccoc3nc2c1 | 64 | – | –
14 | inactive | inactive | inactive | COc1cc2nc3occc3c(-n3cnc([N+](=O)[O-])c3)c2cc1OC | 58 | – | –
15 | inactive | inactive | inactive | COc1ccc2c(Sc3ccc(C#N)cc3)c3ccoc3nc2c1 | – | inactive | Activity [6]: inactive
16 | – | – | – | COc1ccc2c(Sc3ccc([N+](=O)[O-])cc3)c3ccoc3nc2c1 | 48 | – | inhibition [8]: 49%; Activity [6]: Active; IC50 [3]: 4 µM; Activity [9]: Active; Activity [10]: Active; IC50 [4]: 3 µM; Activity [11]: Active; Activity (H460 [12]): Active; Activity (H460 [13]): Active
17 | inactive | inactive | inactive | COc1ccc2c(Sc3ccc(C(=O)O)cc3)c3ccoc3nc2c1 | – | inactive | Activity [6]: inactive
18 | inactive | inactive | inactive | N#Cc1ccc(Oc2c3cc4c(cc3nc3occc23)OCO4)cc1 | 58 | – | –
19 | – | inactive | inactive | O=[N+]([O-])c1ccc(Oc2c3cc4c(cc3nc3occc23)OCO4)cc1 | – | inactive | inhibition [8]: 47%
20 | – | inactive | inactive | c1cncc(Oc2c3cc4c(cc3nc3occc23)OCO4)c1 | – | inactive | inhibition [8]: 51%
21 | inactive | inactive | inactive | COc1cc2nc3occc3c(Sc3ccc([N+](=O)[O-])cc3)c2cc1OC | – | inactive | –
22 | – | inactive | inactive | COc1ccc2c(Nc3ccc(C(C)=O)cc3)c3ccoc3nc2c1 | – | inactive | inhibition [8]: 53%
23 | – | inactive | inactive | c1cn(-c2c3cc4c(cc3nc3occc23)OCO4)cn1 | 40 | – | inhibition [8]: 45%
